Measured values taken from ChEMBL document CHEMBL4765236, “Insights into the Antimicrobial Activity and Cytotoxicity of Engineered α-Helical Peptide Amphiphiles” (J Med Chem, 2016).
Values after ≈ are worked out from the molar mass of the structure shown. Active and inactive are the calls of the source. The rule behind the calls is not given here.

Columns and labels:
Micrococcus luteus = test: Antibacterial activity against Micrococcus luteus CMCC 28001 assessed as bacterial growth inhibition incubated for 18 to 24 hrs by microtiter broth dilution method; assay type: functional; details: time 18-24 hrs
Method in brief: (§1)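 Log-phase cells (grown overnight at 37 °C, subcultured in MHB) diluted to 10^5 CFU/mL in MHB and mixed 1:1 with serial peptide dilutions prepared in 0.01% acetic acid/0.2% BSA. Incubated 37 °C for 18-24 h. MIC is the lowest concentration giving no growth by OD492. Reported as the average of 3-5 independent experiments.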

Listeria monocytogenes [1] = test: Antibacterial activity against Listeria monocytogenes CICC 21633 assessed as bacterial growth inhibition incubated for 18 to 24 hrs by microtiter broth dilution method; assay type: functional; details: time 18-24 hrs; method in brief: as §1
Salmonella paratyphi [2] = test: Antibacterial activity against Salmonella paratyphi A CICC 20501 assessed as bacterial growth inhibition incubated for 18 to 24 hrs by microtiter broth dilution method; assay type: functional, Salmonella enterica subsp. enterica serovar Paratyphi A; details: Salmonella enterica, time 18-24 hrs
Method in brief: (§2)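 Log-phase bacteria grown at 37 °C in MHB, diluted to 10^5 CFU/mL, mixed 1:1 with serial peptide dilutions (peptide diluted in 0.01% acetic acid, 0.2% BSA); 37 °C for 18-24 h. MIC read by OD492 as lowest concentration giving no growth; mean of 3-5 independent experiments.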

Escherichia coli [3] = test: Antibacterial activity against Escherichia coli ATCC 25922 assessed as bacterial growth inhibition incubated for 18 to 24 hrs by microtiter broth dilution method; assay type: functional; details: time 18-24 hrs; method in brief: as §1
Listeria monocytogenes [4] = test: Antibacterial activity against Listeria monocytogenes CICC 21662 assessed as bacterial growth inhibition incubated for 18 to 24 hrs by microtiter broth dilution method; assay type: functional; details: time 18-24 hrs; method in brief: as §1
Erythrocyte = test: Hemolytic activity against human red blood cells assessed as concentration required to cause 10% hemoglobin release measured after 1 hr by microplate reader analysis; assay type: ADME, cell-based
Method in brief: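 Fresh heparinized human RBCs washed three times in 10 mM PBS pH 7.4 and resuspended to about 1% (v/v) (5.4 × 10^8 cells/mL). Mixed 1:1 with peptide in PBS for 1 h at 37 °C, then centrifuged. Supernatant hemoglobin read at A540. PBS set as 0% and 0.1% Triton X-100 as 100% hemolysis. MHC is the concentration causing 10% hemolysis.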

Salmonella enterica = test: Antibacterial activity against Salmonella choleraesuis ATCC 13312 assessed as bacterial growth inhibition incubated for 18 to 24 hrs by broth dilution method; assay type: functional; details: time 18-24 hrs; method in brief: as §2
Pseudomonas fluorescens = test: Antibacterial activity against Pseudomonas fluorescens CICC 21620 assessed as bacterial growth inhibition incubated for 18 to 24 hrs by microtiter broth dilution method; assay type: functional; details: time 18-24 hrs; method in brief: as §1
Shigella flexneri = test: Antibacterial activity against Shigella flexneri CMCC 51571 assessed as bacterial growth inhibition incubated for 18 to 24 hrs by microtiter broth dilution method; assay type: functional; details: time 18-24 hrs; method in brief: as §1
Staphylococcus aureus [5] = test: Antibacterial activity against methicillin resistant Staphylococcus aureus ATCC 43300 assessed as bacterial growth inhibition incubated for 18 to 24 hrs by microtiter broth dilution method; assay type: functional; details: time 18-24 hrs; method in brief: as §2
Escherichia coli [6] = test: Antibacterial activity against Escherichia coli O157:H7 CICC 21530 assessed as bacterial growth inhibition incubated for 18 to 24 hrs by microtiter broth dilution method; assay type: functional; details: time 18-24 hrs; method in brief: as §2
Salmonella typhimurium = test: Antibacterial activity against Salmonella typhimurium CMCC 51005 assessed as bacterial growth inhibition incubated for 18 to 24 hrs by microtiter broth dilution method; assay type: functional, Salmonella enterica subsp. enterica serovar Typhimurium; details: Salmonella enterica, time 18-24 hrs; method in brief: as §1
Staphylococcus aureus [7] = test: Antibacterial activity against Staphylococcus aureus ATCC 29213 assessed as bacterial growth inhibition incubated for 18 to 24 hrs by microtiter broth dilution method; assay type: functional; details: time 18-24 hrs; method in brief: as §1
Bacillus cereus = test: Antibacterial activity against Bacillus cereus CMCC 63301 assessed as bacterial growth inhibition incubated for 18 to 24 hrs by microtiter broth dilution method; assay type: functional; details: time 18-24 hrs; method in brief: as §1
Escherichia coli [8] = test: Antibacterial activity against Escherichia coli ATCC 35150 assessed as bacterial growth inhibition incubated for 18 to 24 hrs by microtiter broth dilution method; assay type: functional; details: time 18-24 hrs; method in brief: as §1
Salmonella paratyphi [9] = test: Antibacterial activity against Salmonella paratyphi C CICC 21512 assessed as bacterial growth inhibition incubated for 18 to 24 hrs by microtiter broth dilution method; assay type: functional; details: Salmonella enterica, time 18-24 hrs; method in brief: as §2
[10] = test system: Salmonella enterica subsp. enterica serovar Paratyphi B; test: Antibacterial activity against Salmonella paratyphi B CICC 21495 assessed as bacterial growth inhibition incubated for 18 to 24 hrs by microtiter broth dilution method; assay type: functional; details: time 18-24 hrs; method in brief: as §2
Salmonella enteritidis = test: Antibacterial activity against Salmonella enteritidis CICC 21527 assessed as bacterial growth inhibition incubated for 18 to 24 hrs by microtiter broth dilution method; assay type: functional, Salmonella enterica subsp. enterica serovar Enteritidis; details: Salmonella enterica, time 18-24 hrs; method in brief: as §1
Vibrio parahaemolyticus = test: Antibacterial activity against Vibrio parahaemolyticus CICC 21617 assessed as bacterial growth inhibition incubated for 18 to 24 hrs by broth dilution method; assay type: functional; details: time 18-24 hrs; method in brief: as §1
Bacillus pumilus = test: Antibacterial activity against Bacillus pumilus CMCC 63202 assessed as bacterial growth inhibition incubated for 18 to 24 hrs by microtiter broth dilution method; assay type: functional; details: time 18-24 hrs; method in brief: as §1
Staphylococcus aureus [11] = test: Antibacterial activity against Staphylococcus aureus GIM 1.160 assessed as bacterial growth inhibition incubated for 18 to 24 hrs by microtiter broth dilution method; assay type: functional; details: time 18-24 hrs; method in brief: as §1
Candida albicans = test: Antifungal activity against Candida albicans ATCC 10231 assessed as fungal growth inhibition incubated for 18 to 24 hrs by microtiter broth dilution method; assay type: functional; details: time 18-24 hrs; method in brief: as §1
[12] = Therapeutic index, ratio of MHC10 for human RBC to geometric mean of peptide MIC for Staphylococcus aureus ATCC 29213; assay type: toxicity; details: human red blood cells (RBC), pooled result: one value given for 9 cell lines, strains, targets or settings, read-out: TI
Method in brief: (§3)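 Therapeutic index = MHC (peptide concentration giving 10% hemolysis of human RBCs, 1 h, 37 °C, A540) divided by geometric mean of MICs from broth microdilution (10^5 CFU/mL in MHB, 37 °C, 18-24 h, OD492).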

[13] = Therapeutic index, ratio of MHC10 for human RBC to geometric mean of peptide MIC for Escherichia coli O157:H7 CICC 21530; assay type: toxicity; details: human red blood cells (RBC), pooled result: one value given for 11 cell lines, strains, targets or settings, read-out: TI; method in brief: as §3
Cell membrane [14] = test: Induction of inner membrane permeabilization in Escherichia coli O157:H7 CICC 21530 assessed as cytoplasmic beta-galactosidase release at 1 times MIC using ONPG as substrate by […]; assay type: subcellular
RAW264.7 = test: Cytotoxicity against mouse RAW264.7 cells assessed as increase in cell viability at 64 uM incubated for 24 hrs by MTT assay relative to control; assay type: cell-based; details: raw264.7, 24 h
Method in brief: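 RAW264.7 macrophages were grown in DMEM with 10% FBS, 2 mM glutamine and penicillin/streptomycin at 37 °C in 5% CO2. Cells seeded at 1.0-2.0 × 10^4 per well and treated with peptide (final 0.25-64 µM) for 24 h at 37 °C. MTT at 0.5 mg/mL added for 4 h, formazan dissolved in DMSO, read at 570 nm.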

Cell membrane [15] = test: Induction of cell membrane depolarization in Escherichia coli O157:H7 CICC 21530 assessed as increase in fluorescence intensity at 0.5 to 2 times MIC preincubated for 90 mins followed by KCl addition and measured after 15 to 30 mins by DiSC3-5 staining based fluorescence spectroscopic technique; assay type: subcellular; details: time 105-120 min
[16] = Hemolytic activity against human red blood cells assessed as hemoglobin release at 64 uM measured after 1 hr by microplate reader analysis relative to control; assay type: ADME, cell-based, Erythrocyte; details: read-out: Activity
Method in brief: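 Fresh heparinized human RBCs washed in 10 mM PBS pH 7.4, ~1% (v/v) suspension mixed 1:1 with peptide in PBS, 1 h at 37 °C; after centrifugation, supernatant absorbance at 540 nm. Percent hemolysis relative to PBS (0%) and 0.1% Triton X-100 (100%).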

| Compound | MIC (Micrococcus luteus) [µM] | MIC (Salmonella paratyphi [2]) [µM] | MHC10 (Erythrocyte) [µM] | MIC (Salmonella enterica) [µM] | MIC (Pseudomonas fluorescens) [µM] | MIC (Shigella flexneri) [µM] | MIC (Bacillus cereus) [µM] | MIC (Salmonella paratyphi [9]) [µM] | MIC [10] [µM] | MIC (Salmonella enteritidis) [µM] | MIC (Vibrio parahaemolyticus) [µM] | MIC (Bacillus pumilus) [µM] | MIC (Candida albicans) [µM] | further results |
| --- | --- | --- | --- | --- | --- | --- | --- | --- | --- | --- | --- | --- | --- | --- |
| C[C@@H]1[C@H](O)[C@@H](C)/C=C/C=C/C=C/C=C/C=C/C=C/C=C/[C@H](O[C@@H]2O[C@H](C)[C@@H](O)[C@H](N)[C@@H]2O)C[C@@H]2O[C@](O)(C[C@@H](O)C[C@@H](O)[C@H](O)CC[C@@H](O)C[C@@H](O)CC(=O)O[C@H]1C)C[C@H](O)[C@H]2C(=O)O [AMPHOTERICIN B] | > 139 | > 139 | 0.54 | > 139 | > 139 | > 139 | > 139 | > 139 | > 139 | > 139 | > 139 | > 139 | 4.33 (≈ 4 µg/mL) | MIC (Listeria monocytogenes [1]): > 139 µM; MIC (Escherichia coli [3]): > 139 µM; MIC (Listeria monocytogenes [4]): > 139 µM; MIC (Staphylococcus aureus [5]): > 139 µM; MIC (Escherichia coli [6]): > 139 µM; MIC (Salmonella typhimurium): > 139 µM; MIC (Staphylococcus aureus [7]): > 139 µM; MIC (Escherichia coli [8]): > 139 µM; MIC (Staphylococcus aureus [11]): > 139 µM |
| CC[C@H](C)[C@H](NC(=O)CN)C(=O)NCC(=O)N[C@@H](C)C(=O)N[C@H](C(=O)N[C@@H](CC(C)C)C(=O)N[C@@H](CCCCN)C(=O)N[C@H](C(=O)N[C@@H](CC(C)C)C(=O)N[C@H](C(=O)N[C@H](C(=O)NCC(=O)N[C@@H](CC(C)C)C(=O)N1CCC[C@H]1C(=O)N[C@@H](C)C(=O)N[C@@H](CC(C)C)C(=O)N[C@H](C(=O)N[C@@H](CO)C(=O)N[C@@H](Cc1c[nH]c2ccccc12)C(=O)N[C@H](C(=O)N[C@@H](CCCCN)C(=O)N[C@@H](CCCNC(=N)N)C(=O)N[C@@H](CCCCN)C(=O)N[C@@H](CCCNC(=N)N)C(=O)N[C@@H](CCC(N)=O)C(=O)N[C@@H](CCC(N)=O)C(N)=O)[C@@H](C)CC)[C@@H](C)CC)[C@@H](C)O)[C@@H](C)O)C(C)C)C(C)C [MELITTIN] | 0.7 (≈ 1.99 µg/mL) | 0.7 (≈ 1.99 µg/mL) | 0.35 | 0.7 (≈ 1.99 µg/mL) | 1.41 (≈ 4.01 µg/mL) | 0.7 (≈ 1.99 µg/mL) | 1.41 (≈ 4.01 µg/mL) | 0.7 (≈ 1.99 µg/mL) | 0.35 (≈ 0.996 µg/mL) | 1.41 (≈ 4.01 µg/mL) | 1.41 (≈ 4.01 µg/mL) | 0.35 (≈ 0.996 µg/mL) | 2.81 (≈ 8 µg/mL) | selectivity ratio [12]: 0.43; selectivity ratio [13]: 0.44; Activity (Cell membrane [14]): Active; Activity (RAW264.7): 1.85%; Activity (Cell membrane [15]): Active; hemolysis at 1 h, 64 µM [16]: 63.7% |
